Results from ChEMBL document CHEMBL4680226, “Design, synthesis, and evaluation of N-phenyl-4-(2-phenylsulfonamido)-benzamides as microtubule-targeting agents in drug-resistant cancer cells, displaying HDAC inhibitory response” (Eur J Med Chem, 2020).
Activity calls are given as the source filed them. The calls are words filed in the database; no cut-off is given here.

Tests used:
KB = test: Antiproliferative activity against human KB cells incubated for 48 hrs by SRB assay; type: functional
Procedure, shortened: (§1)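 KB parental and resistant sublines kept in RPMI 1640 with 5% FBS at 37 °C, 5% CO2. Cells plated, left overnight, then given graded compound concentrations for 48 h. A time-zero plate was fixed with 10% TCA at dosing. Cells were stained with 0.4% SRB in 1% acetic acid, unbound dye washed off, bound dye dissolved in 10 mM Tris base, and absorbance read at 515 nm.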

Histone deacetylase 1 = Histone deacetylase 1 (Homo sapiens, UniProt Q13547); test: Inhibition of recombinant human full-length C-terminal FLAG-His tagged HDAC1 (1 to 482 residues) expressed in Sf21 insect cells using RHK-K(Ac)-AMC as substrate measured after 60 mins by fluorescence assay
Histone deacetylase 8 = biological target: T1, Histone deacetylase 8 (Homo sapiens, UniProt Q9BY41); test: Inhibition of human recombinant HDAC8 using RHKAcKAc-AMC as substrate measured after 60 mins by fluorescence assay
T1 sequence (Q9BY41 whole entry): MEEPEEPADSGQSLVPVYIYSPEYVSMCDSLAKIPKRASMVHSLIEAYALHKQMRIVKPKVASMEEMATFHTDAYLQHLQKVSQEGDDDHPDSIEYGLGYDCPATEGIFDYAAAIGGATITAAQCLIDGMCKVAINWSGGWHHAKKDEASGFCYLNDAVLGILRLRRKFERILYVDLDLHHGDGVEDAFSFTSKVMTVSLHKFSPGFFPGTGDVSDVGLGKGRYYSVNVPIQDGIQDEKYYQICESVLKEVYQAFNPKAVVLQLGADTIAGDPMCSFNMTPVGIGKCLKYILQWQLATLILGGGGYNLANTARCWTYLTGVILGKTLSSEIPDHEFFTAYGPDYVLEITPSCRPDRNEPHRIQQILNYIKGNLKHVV

[1] = Antiproliferative activity against human KB-VIN cells incubated for 48 hrs by SRB assay; type: functional; conditions: KBVIN; procedure, shortened: as §1
KB-VIN [2] = test: Induction of apoptosis in human KB-VIN cells assessed as increase in cleaved caspase-9 expression at 0.01 to 0.5 uM by Western blot analysis; type: functional, cell-based; conditions: dose 0.01-0.5 µM
Procedure, shortened: (§2)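 Resistant KB cells attached overnight, then drug-treated at the stated concentrations and times (24 h or 48 h). Lysates were immunoblotted for cleaved PARP, caspase-3, -8 and -9, and γH2AX, with anti-mouse or anti-rabbit IgG secondaries.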

KB-VIN [3] = test: Induction of apoptosis in human KB-VIN cells assessed as increase in cleaved PARP expression at 0.01 to 0.5 uM by Western blot analysis; type: functional, cell-based; conditions: dose 0.01-0.5 µM; procedure, shortened: as §2
KB-VIN [4] = test: Induction of apoptosis in human KB-VIN cells assessed as increase in cleaved caspase-8 expression at 0.01 to 0.5 uM by Western blot analysis; type: functional, cell-based; conditions: dose 0.01-0.5 µM; procedure, shortened: as §2
Histone deacetylase 2 = Histone deacetylase 2 (Homo sapiens, UniProt Q92769); test: Inhibition of recombinant human C-terminal GST-tagged HDAC2 (1 to 488 residues) expressed in baculovirus infected insect cells using RHKKAc-AMC as substrate measured after 60 mins by fluorescence assay
[5] = Antiproliferative activity against human KB7D cells incubated for 48 hrs by SRB assay; type: functional; procedure, shortened: as §1
KB-VIN [6] = test: Induction of apoptosis in human KB-VIN cells assessed as increase in cleaved caspase-3 expression at 0.01 to 0.5 uM by Western blot analysis; type: functional, cell-based; conditions: dose 0.01-0.5 µM; procedure, shortened: as §2
[7] = biological target: Histone deacetylase 3/Nuclear receptor corepressor 2 (HDAC3/NCoR2) (Homo sapiens, UniProt O15379); test: Inhibition of human recombinant HDAC3/NCOR2 using RHKKAc-AMC as substrate measured after 60 mins by fluorescence assay; type: protein-complex assay
KB7D [8] = test: Induction of apoptosis in human KB7D cells assessed as increase in activated gammaH2AX expression at 0.1 uM measured after 24 hrs by Western blot analysis; type: functional, cell-based; procedure, shortened: as §2
KB7D [9] = test: Induction of apoptosis in human KB7D cells assessed as increase in activated gammaH2AX expression measured after 24 hrs by Western blot analysis; type: functional, cell-based; procedure, shortened: as §2
KB7D [10] = test: Induction of apoptosis in human KB7D cells assessed as increase in activated gammaH2AX expression at 5 uM measured after 24 hrs by Western blot analysis; type: functional, cell-based; procedure, shortened: as §2

Sequence of Histone deacetylase 3/Nuclear receptor corepressor 2 (HDAC3/NCoR2) (O15379 whole entry): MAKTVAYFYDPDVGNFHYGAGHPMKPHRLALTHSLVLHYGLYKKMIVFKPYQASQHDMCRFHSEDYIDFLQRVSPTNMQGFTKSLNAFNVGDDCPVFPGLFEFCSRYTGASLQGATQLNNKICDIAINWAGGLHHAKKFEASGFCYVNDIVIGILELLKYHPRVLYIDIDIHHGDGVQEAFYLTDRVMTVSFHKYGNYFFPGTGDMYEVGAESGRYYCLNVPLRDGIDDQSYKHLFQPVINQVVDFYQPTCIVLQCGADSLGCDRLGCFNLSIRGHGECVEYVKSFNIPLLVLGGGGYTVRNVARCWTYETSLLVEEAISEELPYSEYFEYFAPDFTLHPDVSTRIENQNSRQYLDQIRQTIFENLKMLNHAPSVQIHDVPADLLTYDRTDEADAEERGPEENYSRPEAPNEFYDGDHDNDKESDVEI
Sequence of Histone deacetylase 3/Nuclear receptor corepressor 2 (HDAC3/NCoR2) (Q9Y618 whole entry, further chain): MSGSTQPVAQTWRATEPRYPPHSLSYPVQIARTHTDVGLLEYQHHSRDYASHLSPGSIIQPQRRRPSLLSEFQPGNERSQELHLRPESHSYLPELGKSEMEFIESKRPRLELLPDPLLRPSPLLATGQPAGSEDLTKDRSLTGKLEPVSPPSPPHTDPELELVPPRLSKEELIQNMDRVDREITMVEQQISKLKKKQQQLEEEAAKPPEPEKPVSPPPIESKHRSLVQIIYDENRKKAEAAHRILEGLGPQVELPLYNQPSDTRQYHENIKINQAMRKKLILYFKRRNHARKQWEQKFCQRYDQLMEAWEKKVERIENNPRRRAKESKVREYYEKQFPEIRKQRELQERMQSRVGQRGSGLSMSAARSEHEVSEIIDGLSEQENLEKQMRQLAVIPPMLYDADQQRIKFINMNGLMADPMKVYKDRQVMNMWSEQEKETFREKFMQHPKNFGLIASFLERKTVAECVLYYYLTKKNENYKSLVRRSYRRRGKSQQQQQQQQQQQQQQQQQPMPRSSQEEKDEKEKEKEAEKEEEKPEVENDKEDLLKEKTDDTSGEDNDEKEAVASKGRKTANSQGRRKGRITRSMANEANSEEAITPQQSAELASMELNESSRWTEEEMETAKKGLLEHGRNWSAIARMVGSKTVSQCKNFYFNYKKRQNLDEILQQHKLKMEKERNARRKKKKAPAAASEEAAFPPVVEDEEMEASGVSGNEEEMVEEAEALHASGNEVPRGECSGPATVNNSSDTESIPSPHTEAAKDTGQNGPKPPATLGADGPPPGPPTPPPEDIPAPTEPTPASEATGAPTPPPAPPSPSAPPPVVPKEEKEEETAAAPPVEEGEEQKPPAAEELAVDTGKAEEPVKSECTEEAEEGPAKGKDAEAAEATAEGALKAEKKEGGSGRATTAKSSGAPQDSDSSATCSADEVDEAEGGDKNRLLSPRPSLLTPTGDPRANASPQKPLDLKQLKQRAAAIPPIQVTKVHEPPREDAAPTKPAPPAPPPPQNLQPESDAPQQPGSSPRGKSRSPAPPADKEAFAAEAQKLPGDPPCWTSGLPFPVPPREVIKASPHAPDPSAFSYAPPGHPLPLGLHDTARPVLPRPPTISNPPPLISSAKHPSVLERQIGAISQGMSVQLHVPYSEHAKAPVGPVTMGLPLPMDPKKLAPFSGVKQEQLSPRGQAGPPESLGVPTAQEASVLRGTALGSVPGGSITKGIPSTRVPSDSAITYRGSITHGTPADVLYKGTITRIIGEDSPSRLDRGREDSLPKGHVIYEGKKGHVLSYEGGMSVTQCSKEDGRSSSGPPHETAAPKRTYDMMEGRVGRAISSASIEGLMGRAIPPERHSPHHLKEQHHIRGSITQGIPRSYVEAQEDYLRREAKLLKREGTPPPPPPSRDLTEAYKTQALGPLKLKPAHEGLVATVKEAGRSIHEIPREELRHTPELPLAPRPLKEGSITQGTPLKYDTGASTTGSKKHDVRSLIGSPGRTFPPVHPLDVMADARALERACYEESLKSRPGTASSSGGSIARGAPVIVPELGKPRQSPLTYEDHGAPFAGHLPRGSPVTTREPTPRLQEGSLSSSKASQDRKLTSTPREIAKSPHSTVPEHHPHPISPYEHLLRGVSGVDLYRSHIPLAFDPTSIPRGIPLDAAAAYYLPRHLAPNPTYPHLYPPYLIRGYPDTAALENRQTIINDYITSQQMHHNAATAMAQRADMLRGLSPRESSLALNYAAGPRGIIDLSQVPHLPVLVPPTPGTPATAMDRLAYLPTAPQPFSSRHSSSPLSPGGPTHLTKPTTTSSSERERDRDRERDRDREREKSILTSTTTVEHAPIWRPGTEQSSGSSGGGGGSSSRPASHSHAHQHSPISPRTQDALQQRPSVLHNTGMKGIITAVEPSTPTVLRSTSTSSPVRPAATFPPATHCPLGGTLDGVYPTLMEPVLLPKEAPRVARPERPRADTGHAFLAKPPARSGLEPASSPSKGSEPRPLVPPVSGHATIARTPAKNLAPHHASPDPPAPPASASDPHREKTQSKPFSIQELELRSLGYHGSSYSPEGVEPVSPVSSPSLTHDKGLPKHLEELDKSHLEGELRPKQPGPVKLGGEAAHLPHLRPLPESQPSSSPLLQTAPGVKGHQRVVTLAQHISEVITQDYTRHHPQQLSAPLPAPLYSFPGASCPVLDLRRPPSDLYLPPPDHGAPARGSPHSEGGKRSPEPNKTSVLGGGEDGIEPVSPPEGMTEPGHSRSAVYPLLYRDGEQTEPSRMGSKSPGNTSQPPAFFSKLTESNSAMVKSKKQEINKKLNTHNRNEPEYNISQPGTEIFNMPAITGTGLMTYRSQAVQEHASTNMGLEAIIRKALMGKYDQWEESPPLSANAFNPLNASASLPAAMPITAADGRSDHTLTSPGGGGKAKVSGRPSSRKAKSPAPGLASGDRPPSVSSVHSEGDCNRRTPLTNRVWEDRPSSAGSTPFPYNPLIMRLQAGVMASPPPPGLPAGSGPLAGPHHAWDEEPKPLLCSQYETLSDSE
Sequence of Histone deacetylase 2 (Q92769 whole entry, the tested form may be a part): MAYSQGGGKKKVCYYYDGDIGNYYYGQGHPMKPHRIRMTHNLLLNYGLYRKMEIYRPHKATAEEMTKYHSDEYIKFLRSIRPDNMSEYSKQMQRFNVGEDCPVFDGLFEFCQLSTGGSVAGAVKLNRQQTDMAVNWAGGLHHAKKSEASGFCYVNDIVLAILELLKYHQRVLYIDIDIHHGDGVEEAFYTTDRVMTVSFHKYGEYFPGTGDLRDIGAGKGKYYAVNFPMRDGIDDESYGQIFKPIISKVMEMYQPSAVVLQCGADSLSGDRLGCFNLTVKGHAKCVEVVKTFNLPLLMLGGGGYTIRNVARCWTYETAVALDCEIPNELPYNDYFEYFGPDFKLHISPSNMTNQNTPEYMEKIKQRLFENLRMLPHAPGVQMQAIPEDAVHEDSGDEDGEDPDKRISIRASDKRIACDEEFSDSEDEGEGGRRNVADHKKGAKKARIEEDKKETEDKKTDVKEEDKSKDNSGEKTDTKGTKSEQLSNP
Sequence of Histone deacetylase 1 (Q13547 whole entry, the tested form may be a part): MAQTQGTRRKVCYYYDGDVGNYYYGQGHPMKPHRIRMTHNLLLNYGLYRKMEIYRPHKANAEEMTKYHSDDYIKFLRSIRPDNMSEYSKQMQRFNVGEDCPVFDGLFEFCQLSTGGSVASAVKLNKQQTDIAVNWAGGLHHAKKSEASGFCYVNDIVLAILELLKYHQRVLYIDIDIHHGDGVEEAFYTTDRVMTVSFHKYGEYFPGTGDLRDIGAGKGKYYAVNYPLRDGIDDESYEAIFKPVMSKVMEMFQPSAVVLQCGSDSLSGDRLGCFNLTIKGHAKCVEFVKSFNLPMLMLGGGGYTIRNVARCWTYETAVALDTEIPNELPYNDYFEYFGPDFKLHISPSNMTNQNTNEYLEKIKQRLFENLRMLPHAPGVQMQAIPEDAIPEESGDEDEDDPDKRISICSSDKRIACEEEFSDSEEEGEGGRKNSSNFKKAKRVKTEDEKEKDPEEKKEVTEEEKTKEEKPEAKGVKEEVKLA

Compound: Nc1ccccc1NC(=O)c1ccc(CCc2ccccc2NS(=O)(=O)c2ccccc2)cc1
- GI50 (KB): 456 nM

Compound: Nc1ccccc1NC(=O)c1ccc(CCc2ccccc2NS(=O)(=O)c2ccc(F)cc2)cc1
- GI50 (KB): 884 nM

Compound: COc1ccc(S(=O)(=O)Nc2cccc(CCc3ccc(C(=O)Nc4ccccc4N)cc3)c2)cc1
- GI50 (KB): 678 nM

Compound: COc1ccc(S(=O)(=O)Nc2ccccc2CCc2ccc(C(=O)Nc3ccccc3N)cc2)cc1
- GI50 (KB): 23 nM
- IC50 (Histone deacetylase 1): 1190 nM
- IC50 (Histone deacetylase 8): > 10000 nM
- GI50 [1]: 31 nM
- Activity (KB-VIN [2]): Active
- Activity (KB-VIN [3]): Active
- Activity (KB-VIN [4]): Active
- IC50 (Histone deacetylase 2): > 10000 nM
- GI50 [5]: 22 nM
- Activity (KB-VIN [6]): Active
- IC50 [7]: 2550 nM

Compound: COc1ccc(S(=O)(=O)Nc2ccc(CCc3ccc(C(=O)Nc4ccccc4N)cc3)cc2)cc1
- GI50 (KB): > 10000 nM

Compound: COc1ccc(S(=O)(=O)Nc2ccccc2CCc2ccc(C(=O)Nc3ccccc3)cc2)cc1
- GI50 (KB): 137 nM

Compound: COc1ccc(S(=O)(=O)Nc2ccccc2CCc2ccc(C(=O)Nc3cc(F)ccc3N)cc2)cc1
- GI50 (KB): 66 nM
- IC50 (Histone deacetylase 1): > 10000 nM
- IC50 (Histone deacetylase 8): > 10000 nM
- GI50 [1]: 29 nM
- Activity (KB-VIN [2]): Active
- Activity (KB-VIN [3]): Active
- Activity (KB-VIN [4]): Active
- IC50 (Histone deacetylase 2): 9080 nM
- GI50 [5]: 12 nM
- Activity (KB-VIN [6]): Active
- IC50 [7]: 1750 nM

Compound: COc1ccc(S(=O)(=O)Nc2cccnc2Nc2ccc(O)cc2)cc1 [ABT-751]
- GI50 (KB): 801 nM
- GI50 [1]: 2070 nM
- Activity (KB7D [8]): Active
- GI50 [5]: 444 nM

Compound: COc1cc([C@@H]2c3cc4c(cc3[C@@H](O[C@@H]3O[C@@H]5CO[C@@H](C)O[C@H]5[C@H](O)[C@H]3O)[C@H]3COC(=O)[C@H]23)OCO4)cc(OC)c1O [ETOPOSIDE]
- GI50 (KB): 8390 nM
- GI50 [5]: 98600 nM
- Activity (KB7D [9]): Active

Compound: Nc1ccccc1NC(=O)c1ccc(CCc2ccccc2NS(=O)(=O)c2ccc(Cl)cc2)cc1
- GI50 (KB): 448 nM

Compound: N#Cc1ccc(S(=O)(=O)Nc2ccccc2CCc2ccc(C(=O)Nc3ccccc3N)cc2)cc1
- GI50 (KB): 790 nM

Compound: COc1ccc(S(=O)(=O)Nc2ccccc2-c2ccc(C(=O)Nc3ccccc3N)cc2)cc1
- GI50 (KB): 442 nM

Compound: COc1ccc(S(=O)(=O)Nc2ccccc2CCc2ccc(C(=O)Nc3ccc(N)cc3)cc2)cc1
- GI50 (KB): 286 nM

Compound: COc1ccc(S(=O)(=O)Nc2ccccc2CCc2ccc(C(=O)Nc3ccccc3O)cc2)cc1
- GI50 (KB): 472 nM

Compound: COc1cccc(S(=O)(=O)Nc2ccccc2CCc2ccc(C(=O)Nc3ccccc3N)cc2)c1
- GI50 (KB): 462 nM

Compound: COc1ccc(S(=O)(=O)Nc2ccccc2CCc2ccc(C(=O)Nc3ccccc3N)cc2)cc1OC
- GI50 (KB): 888 nM

Compound: COc1ccc(S(=O)(=O)Nc2ccccc2CCc2ccc(C(=O)NO)cc2)cc1
- GI50 (KB): > 10000 nM

Compound: Nc1ccccc1NC(=O)c1ccc(CNC(=O)OCc2cccnc2)cc1 [ENTINOSTAT]
- GI50 (KB): 6630 nM
- GI50 [1]: 7710 nM
- GI50 [5]: 5680 nM
- Activity (KB7D [10]): Active

Compound: COc1ccc(S(=O)(=O)Nc2ccccc2OCc2ccc(C(=O)Nc3ccccc3N)cc2)cc1
- GI50 (KB): 60 nM
- IC50 (Histone deacetylase 1): 5450 nM
- IC50 (Histone deacetylase 8): > 10000 nM
- GI50 [1]: 42 nM
- IC50 (Histone deacetylase 2): 4950 nM
- GI50 [5]: 62 nM
- IC50 [7]: 7920 nM

Compound: Nc1ccccc1NC(=O)c1ccc(CCc2ccccc2)cc1
- GI50 (KB): > 10000 nM

Compound: Nc1ccccc1NC(=O)c1ccc(CCc2ccccc2NS(=O)(=O)c2ccc(Br)cc2)cc1
- GI50 (KB): 124 nM

Compound: COc1ccc(S(=O)(=O)Nc2ccccc2/C=C/c2ccc(C(=O)Nc3ccccc3N)cc2)cc1
- GI50 (KB): 660 nM

Compound: COc1ccc(S(=O)(=O)Nc2ccccc2CCc2ccccc2)cc1
- GI50 (KB): 4410 nM

Compound: COc1ccc(S(=O)(=O)Nc2ccccc2CCc2ccc(C(=O)Nc3cccc(N)c3)cc2)cc1
- GI50 (KB): 697 nM
